Source: ChEMBL document CHEMBL3875207, “New derivatives of 7-chloroquinolin-4-amine with antiprotozoal activity” (Bioorg Med Chem, 2017)

Tests used:
Plasmodium falciparum [1] = experiment: Antiplasmodial activity against chloroquine-sensitive Plasmodium falciparum NF54 infected in human RBC assessed as reduction in [3H]hypoxanthine incorporation preincubated for 48 hrs followed by [3H]hypoxanthine addition measured after 24 hrs by liquid scintillation counting method; type: functional
How it was run: (§1)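 Erythrocytic P. falciparum in RPMI 1640 without hypoxanthine with HEPES, NaHCO3, neomycin, Albumax (5 g/L) and washed human A+ red cells at 2.5% haematocrit, 0.3% parasitaemia. Compounds from DMSO stocks (10 mg/mL) tested as eleven 3-fold dilutions, 100 to 0.002 µg/mL. Incubation at 37°C under 4% CO2/3% O2/93% N2; 3H-hypoxanthine (0.5 µCi) added at 48 h, 24 h more, scintillation counting; IC50 by linear regression from sigmoidal curves.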

[2] = Selectivity index, ratio of IC50 for rat L6 cells to IC50 for chloroquine-sensitive Plasmodium falciparum NF54 infected in human RBC; type: toxicity, cell-based; settings: read-out: Ratio IC50
How it was run: (§2)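 Ratio of the IC50 in rat L-6 myoblasts to the P. falciparum IC50. L-6: 4000 cells per well, RPMI 1640 with L-glutamine and 10% FBS, 70 h, Alamar Blue 2 h, fluorescence ex 536/em 588 nm. Both use eleven 3-fold dilutions, 100 to 0.002 µg/mL.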

[3] = tested on: Trypanosoma brucei rhodesiense; experiment: Antitrypanosomal activity against Trypanosoma brucei rhodesiense STIB900 bloodstream forms isolated from patient after 70 hrs by microplate alamar blue assay; type: functional; settings: STIB900, 70 h
How it was run: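 MEM with 25 mM HEPES, 1 g/L extra glucose, non-essential amino acids, 0.2 mM 2-mercaptoethanol, 1 mM Na-pyruvate, 15% heat-inactivated horse serum; 4×10^3 bloodstream forms per well. Eleven 3-fold dilutions, 100 to 0.002 µg/mL; 70 h, 37°C, 5% CO2. Resazurin added, further 2-4 h; fluorescence ex 536/em 588 nm. IC50 by linear regression from sigmoidal dose-inhibition curves.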

[4] = Cytotoxicity against rat L6 cells assessed as growth inhibition after 70 hrs by alamar blue assay; type: toxicity
How it was run: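 4000 L-6 cells per well in RPMI 1640 with 1% L-glutamine (200 mM) and 10% FBS. Eleven 3-fold dilutions spanning 100 to 0.002 µg/mL; 70 h incubation, controls checked microscopically. Alamar Blue added for 2 h more; fluorescence ex 536/em 588 nm. IC50 by linear regression from sigmoidal dose-inhibition curves.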

[5] = Selectivity index, ratio of IC50 for rat L6 cells to IC50 for chloroquine/pyrimethamine-resistant Plasmodium falciparum K1 infected in human RBC; type: toxicity, cell-based; settings: read-out: Ratio IC50; how it was run: as §2
[6] = Resistance index, ratio of IC50 for chloroquine/pyrimethamine-resistant Plasmodium falciparum K1 infected in human RBC to IC50 for chloroquine-sensitive Plasmodium falciparum NF54 infected in human RBC; type: functional
How it was run: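 Resistance index is the ratio of the IC50 against K1 to the IC50 against NF54. Both IC50s come from the 3H-hypoxanthine incorporation assay run in parallel on the two strains.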

[7] = Selectivity index, ratio of IC50 for rat L6 cells to IC50 for Trypanosoma brucei rhodesiense STIB900 bloodstream forms; type: toxicity, cell-based; settings: read-out: Ratio IC50
How it was run: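 Ratio of L-6 cytotoxicity IC50 to T. b. rhodesiense STIB900 IC50. L-6: 4000 cells in RPMI 1640 with L-glutamine and 10% FBS, 70 h, then Alamar Blue 2 h. Trypanosomes: 4×10^3 bloodstream forms in supplemented MEM with 15% horse serum, 37°C, 5% CO2, 70 h, then Alamar Blue 2-4 h. Both read by fluorescence (ex 536/em 588 nm) over eleven 3-fold dilutions, 100 to 0.002 µg/mL.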

Plasmodium falciparum [8] = experiment: Antiplasmodial activity against chloroquine/pyrimethamine-resistant Plasmodium falciparum K1 infected in human RBC assessed as reduction in [3H]hypoxanthine incorporation preincubated for 48 hrs followed by [3H]hypoxanthine addition measured after 24 hrs by liquid scintillation counting method; type: functional; how it was run: as §1

Structure (SMILES)	IC50 (Plasmodium falciparum [1])	selectivity ratio [2]	IC50 [3]	IC50 at 70 h [4]	selectivity ratio [5]	Ratio IC50 [6]	selectivity ratio [7]	IC50 (Plasmodium falciparum [8])
CN1CCN(CCNc2ccnc3cc(Cl)ccc23)CC1	6.6 nM	2540	690 nM	16700 nM	465	5.45	24.2	36 nM
CCN(CC)CCCC(C)Nc1ccnc2cc(Cl)ccc12 (centres undefined) [CHLOROQUINE]	–	–	–	90900 nM	–	–	–	–
COc1cc([C@@H]2c3cc4c(cc3[C@H](O)[C@H]3COC(=O)[C@H]23)OCO4)cc(OC)c1OC [PODOFILOX]	–	–	–	12 nM	–	–	–	–
CN1CCN(CC(=O)NCCNc2ccnc3cc(Cl)ccc23)CC1	36 nM	1060	18300 nM	38000 nM	13.3	79.7	2.08	2870 nM
O=C(CN1CCCC1)NCCNc1ccnc2cc(Cl)ccc12	18 nM	2580	740 nM	46400 nM	618	4.17	62.7	75 nM
CCCN(CCC)CCNc1ccnc2cc(Cl)ccc12	3.3 nM	4530	140 nM	14900 nM	1520	2.97	107	9.8 nM
CCCN(CCC)CCN1CCN(c2ccnc3cc(Cl)ccc23)CC1	110 nM	517	1070 nM	56800 nM	646	0.8	53.1	88 nM
O=C(CN1CCCCC1)NCCNc1ccnc2cc(Cl)ccc12	11 nM	2160	1280 nM	23700 nM	258	8.36	18.5	92 nM
Clc1ccc2c(N3CCN(CCN4CCCCCC4)CC3)ccnc2c1	70 nM	362	1610 nM	25400 nM	338	1.07	15.8	75 nM
Clc1ccc2c(NCCN3CCCCCC3)ccnc2c1	3.3 nM	4010	590 nM	13200 nM	827	4.85	22.4	16 nM
CCCN(CCC)CC(=O)N1CCN(c2ccnc3cc(Cl)ccc23)CC1	230 nM	306	1460 nM	70500 nM	227	1.35	48.3	310 nM
Clc1ccc2c(NCCCN3CCCCCC3)ccnc2c1	6.3 nM	3170	780 nM	20000 nM	525	6.03	25.6	38 nM
CCCN(CCC)CC(=O)NCCNc1ccnc2cc(Cl)ccc12	14 nM	1570	940 nM	22000 nM	732	2.14	23.4	30 nM
Clc1ccc2c(NCCNCCN3CCCCCC3)ccnc2c1	11 nM	6920	1280 nM	76100 nM	1150	6	59.5	66 nM
CN1CCN(CCCNc2ccnc3cc(Cl)ccc23)CC1	3.1 nM	5860	1140 nM	18200 nM	586	10	15.9	31 nM
CN1CCN(CC(=O)N2CCN(c3ccnc4cc(Cl)ccc34)CC2)CC1	140 nM	570	2020 nM	79800 nM	285	2	39.5	280 nM
Nc1nc(N)nc(Nc2ccc([As]3SCC(CO)S3)cc2)n1 (centres undefined) [MELARSOPROL]	–	–	–	7780 nM	–	–	778	–
O=C(CN1CCCCCC1)NCCNc1ccnc2cc(Cl)ccc12	11 nM	1290	280 nM	14200 nM	258	5	50.8	55 nM
